# Experimental data from ChEMBL document CHEMBL4680287, “Ibrexafungerp: An orally active β-1,3-glucan synthesis inhibitor” (Bioorg Med Chem Lett, 2021).
# Legend:
# [1] = Dose normalized AUC in po rhesus monkey; type: ADME, organism-based, Macaca mulatta; conditions: in vivo
# [2] = Dose normalized AUC in po dosed mouse; type: ADME, organism-based; conditions: in vivo
# Candida albicans [3] = test: Antifungal activity against Candida albicans MY1055 assessed as fungal growth inhibition measured after 24 hrs in presence of 50% mouse serum by liquid microdilution method; type: functional
# Method in brief: (§1)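 Broth microdilution per CLSI protocols in RPMI medium. Read-out is the MIC, the lowest concentration completely inhibiting fungal growth. Run without serum and with added serum.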
# Candida albicans [4] = test: Antifungal activity against Candida albicans MY1055 assessed as fungal growth inhibition measured after 24 hrs by liquid microdilution method; type: functional; method in brief: as §1
# Aspergillus fumigatus [5] = test: Antifungal activity against Aspergillus fumigatus MF5668 infected in DBA/2N mouse assessed as mouse survival at 6.25 mg/kg, ip bid administered for 7 days starting from 15 to 30 mins post infection and measured up to 21 days relative to control; type: functional; conditions: 168 h, time 7 day
# Method in brief: (§2)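 DBA/2N mice were infected IV with A. fumigatus MF5668 (6.7 x 10^5 CFU/mouse) and treated IP bid for 7 days. Percent survival per dose group was scored at the end of the 21-day survival model and compared with the sham-treated control group.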
# Candida albicans [6] = test: Antifungal activity against Candida albicans MY1055 infected in DBA/2 mouse model of disseminated candidiasis assessed as reduction in fungal burden in kidney by measuring log change in colony forming units at 6.25 mg/kg, po bid for 7 days by TOKA; type: functional; conditions: time 7 day
# Method in brief: (§3)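 Murine disseminated candidiasis model (TOKA) in mice challenged with C. albicans MY1055 at 2.44 x 10^4 CFU/mouse. Dosed PO, or IP where stated. Kidneys collected aseptically 7 days after challenge and CFUs/g counted. Change in log CFU/g is relative to sham-treated controls; significance by two-tailed t test. Clearance is the percentage of kidneys below the detection limit.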
# [7] = Clearance in mouse; type: ADME, organism-based; conditions: in vivo
# Aspergillus fumigatus [8] = test: Antifungal activity against Aspergillus fumigatus MF5668 assessed inhibition of fungal growth by measuring morphological changes measured after 24 hrs by microscopy; type: functional; conditions: read-out: MEC
# Method in brief: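 Microdilution per CLSI protocols in RPMI medium. Read-out is the minimum effective concentration (MEC). Run without serum and with 50% human serum.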
# Candida albicans [9] = test: Antifungal activity against Candida albicans MY1055 infected in ip dosed DBA/2 mouse model of disseminated candidiasis assessed as reduction in fungal burden in kidney administered bid for 7 days by TOKA; type: functional; conditions: 168 h, time 7 day; method in brief: as §3
# [10] = Oral bioavailability in rat; type: ADME, organism-based; conditions: in vivo
# Method in brief: (§4)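 Oral bioavailability calculated as oral AUC normalized to the IV dose, divided by the IV AUC.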
# [11] = Dose normalized AUC in po dosed rat; type: ADME, organism-based; conditions: in vivo
# Candida albicans [12] = test: Antifungal activity against Candida albicans MY1055 infected in DBA/2 mouse model of disseminated candidiasis assessed as reduction in fungal burden in kidney by measuring log change in colony forming units at 25 mg/kg, po bid for 7 days by TOKA; type: functional; conditions: time 7 day; method in brief: as §3
# [13] = Oral bioavailability in mouse; type: ADME, organism-based; conditions: in vivo; method in brief: as §4
# [14] = Oral bioavailability in dog; type: ADME, organism-based, Canis lupus familiaris; conditions: in vivo; method in brief: as §4
# Aspergillus fumigatus [15] = test: Antifungal activity against Aspergillus fumigatus MF5668 infected in DBA/2N mouse assessed as mean survival time at 12.5 mg/kg, ip bid administered for 7 days starting from 15 to 30 mins post infection and measured up to 21 days; type: functional; conditions: time 7 day
# Method in brief: (§5)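 DBA/2N mice were challenged IV with A. fumigatus MF5668 at 6.7 x 10^5 CFU/mouse, then dosed IP twice daily for 7 days. Survival was followed over a 21-day model, and mean survival time in days was recorded per dose group. A sham-treated control group was run alongside.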
# Aspergillus fumigatus [16] = test: Antifungal activity against Aspergillus fumigatus MF5668 infected in DBA/2N mouse assessed as mean survival time at 1.56 mg/kg, ip bid administered for 7 days starting from 15 to 30 mins post infection and measured up to 21 days; type: functional; conditions: time 7 day; method in brief: as §5
# [17] = Clearance in rhesus monkey; type: ADME, Macaca mulatta; conditions: in vivo
# [18] = Inhibition of beta-1,3-glucan synthase in Candida albicans MY1055 microsomal membrane assessed as inhibition of TCA-insoluble material formation using UDP-[3H]-glucose as substrate incubated for 2 hrs in presence of GTP by radioactivity-based assay; type: microsomes, Microsome
# Method in brief: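 GS IC50 measured using Candida albicans MY1055 microsomal membrane fragments as the enzyme source.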
# Aspergillus fumigatus [19] = test: Antifungal activity against Aspergillus fumigatus MF5668 infected in DBA/2N mouse assessed as mean survival time at 6.25 mg/kg, ip bid administered for 7 days starting from 15 to 30 mins post infection and measured up to 21 days; type: functional; conditions: time 7 day; method in brief: as §5
# Aspergillus fumigatus [20] = test: Antifungal activity against Aspergillus fumigatus MF5668 infected in DBA/2N mouse assessed as mouse survival at 3.125 mg/kg, ip bid administered for 7 days starting from 15 to 30 mins post infection and measured up to 21 days relative to control; type: functional; conditions: 168 h, time 7 day; method in brief: as §2
# [21] = Half life in rhesus monkey; type: ADME, Macaca mulatta; conditions: in vivo
# Aspergillus fumigatus [22] = test: Antifungal activity against Aspergillus fumigatus MF5668 infected in ip dosed DBA/2N mouse assessed as 90% mouse survival administered bid administered for 7 days starting from 15 to 30 mins post infection and measured up to 21 days; type: functional; conditions: 168 h, time 7 day
# Aspergillus fumigatus [23] = test: Antifungal activity against Aspergillus fumigatus MF5668 infected in ip dosed DBA/2N mouse assessed as 50% mouse survival administered bid administered for 7 days starting from 15 to 30 mins post infection and measured up to 21 days; conditions: 168 h
# [24] = Dose normalized AUC in po dosed dog; type: ADME, organism-based, Canis lupus familiaris; conditions: in vivo
# Candida albicans [25] = test: Antifungal activity against Candida albicans MY1055 infected in DBA/2 mouse model of disseminated candidiasis assessed as reduction in fungal burden in kidney by measuring log change in colony forming units at 12.5 mg/kg, po bid for 7 days by TOKA; type: functional; conditions: time 7 day; method in brief: as §3
# [26] = Oral bioavailability in rhesus monkey; type: ADME, organism-based, Macaca mulatta; conditions: in vivo; method in brief: as §4
# Aspergillus fumigatus [27] = test: Antifungal activity against Aspergillus fumigatus MF5668 infected in DBA/2N mouse assessed as mean survival time at 3.125 mg/kg, ip bid administered for 7 days starting from 15 to 30 mins post infection and measured up to 21 days; type: functional; conditions: time 7 day; method in brief: as §5
# Aspergillus fumigatus [28] = test: Antifungal activity against Aspergillus fumigatus MF5668 infected in DBA/2N mouse assessed as mouse survival at 1.56 mg/kg, ip bid administered for 7 days starting from 15 to 30 mins post infection and measured up to 21 days relative to control; type: functional; conditions: 168 h, time 7 day; method in brief: as §2
# [29] = Half life in mouse; type: ADME, organism-based; conditions: in vivo
# [30] = Clearance in rat; type: ADME; conditions: in vivo
# Candida albicans [31] = test: Antifungal activity against Candida albicans MY1055 infected in DBA/2 mouse model of disseminated candidiasis assessed as reduction in fungal burden in kidney by measuring log change in colony forming units at 12.5 mg/kg, ip bid for 7 days by TOKA; type: functional; conditions: time 7 day; method in brief: as §3
# [32] = Half life in rat; type: ADME; conditions: in vivo
# [33] = Clearance in dog; type: ADME, Canis lupus familiaris; conditions: in vivo
# Aspergillus fumigatus [34] = test: Antifungal activity against Aspergillus fumigatus MF5668 infected in DBA/2N mouse assessed as mouse survival at 12.5 mg/kg, ip bid administered for 7 days starting from 15 to 30 mins post infection and measured up to 21 days relative to control; type: functional; conditions: 168 h, time 7 day; method in brief: as §2
# [35] = Half life in dog; type: ADME, Canis lupus familiaris; conditions: in vivo
structure (smiles),measurement,setting,value
CC(C)[C@@H](C)[C@@]1(C)CC[C@]2(C)[C@H]3CC[C@@H]4[C@@]5(COC[C@@]4(C)[C@@H](OC[C@](C)(N)C(C)C)[C@H](n4ncnc4-c4ccncc4)C5)C3=CC[C@@]2(C)[C@@H]1C(=O)O,AUC/dose,[1],0.08 µM·kg·h/mg
same,AUC/dose,[2],0.42 µM·kg·h/mg
same,MIC,Candida albicans [3],0.5 mg/L
same,MIC,Candida albicans [4],< 0.03 mg/L
same,survival at 6.25 mg/kg,Aspergillus fumigatus [5],40%
same,Activity,Candida albicans [6],-2.4 deltalog10CFU
same,clearance,[7],1.02 L/h/kg
same,minimal effective concentration,Aspergillus fumigatus [8],< 0.03 µg/mL
same,ED99,Candida albicans [9],1.2 mg/kg
same,bioavailability,[10],28%
same,AUC/dose,[11],0.56 µM·kg·h/mg
same,Activity,Candida albicans [12],-4.5 deltalog10CFU
same,bioavailability,[13],31%
same,bioavailability,[14],21%
same,MST,Aspergillus fumigatus [15],14.7 days
same,MST,Aspergillus fumigatus [16],4.2 days
same,clearance,[17],0.84 L/h/kg
same,IC50,[18],0.002 mg/L
same,MST,Aspergillus fumigatus [19],12.4 days
same,survival at 3.125 mg/kg,Aspergillus fumigatus [20],30%
same,half-life,[21],6.1 h
same,ED90,Aspergillus fumigatus [22],31 mg/kg
same,ED50,Aspergillus fumigatus [23],8.2 mg/kg
same,AUC/dose,[24],0.9 µM·kg·h/mg
same,Activity,Candida albicans [25],-2.9 deltalog10CFU
same,bioavailability,[26],5%
same,MST,Aspergillus fumigatus [27],10.7 days
same,survival at 1.56 mg/kg,Aspergillus fumigatus [28],0%
same,half-life,[29],4.9 h
same,clearance,[30],0.72 L/h/kg
same,Activity,Candida albicans [31],-4.01 deltalog10CFU
same,half-life,[32],3.9 h
same,clearance,[33],0.36 L/h/kg
same,survival at 12.5 mg/kg,Aspergillus fumigatus [34],60%
same,half-life,[35],9 h
